# LEDGF integ inh – blocks HIV-1 LEDGF/p75-dependent DNA integration | AID 743269 | actives 0.64% (n = 370,000) | inhibition, % at 3.7 µM | TR-FRET IN-LEDGF/p75 DNA integration, Eu/Cy5;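 active means inhibition above the screen-wide mean plus 3 SD, cut at about 13% in these data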;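 further: signal is the Cy5 over europium emission ratio at 671 and 618 nm; 0% = plate median of compound wells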
# TDP2 absorb – TDP2 (human) inhibition, absorbance primary screen; recombinant TDP2, T5PNP hydrolysis, p-nitrophenol absorbance 415 nm; O95551; actives 0.34% (n = 370,000); inhibition, % at 12.8 µM;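 active means inhibition above the mean of all tested compounds plus 3 SD, set per campaign, cut at about 25% in these data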;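 further: 0% = DMSO with enzyme and 100% = buffer with substrate but no TDP2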
# Target sequence (O95551 whole entry, looked up): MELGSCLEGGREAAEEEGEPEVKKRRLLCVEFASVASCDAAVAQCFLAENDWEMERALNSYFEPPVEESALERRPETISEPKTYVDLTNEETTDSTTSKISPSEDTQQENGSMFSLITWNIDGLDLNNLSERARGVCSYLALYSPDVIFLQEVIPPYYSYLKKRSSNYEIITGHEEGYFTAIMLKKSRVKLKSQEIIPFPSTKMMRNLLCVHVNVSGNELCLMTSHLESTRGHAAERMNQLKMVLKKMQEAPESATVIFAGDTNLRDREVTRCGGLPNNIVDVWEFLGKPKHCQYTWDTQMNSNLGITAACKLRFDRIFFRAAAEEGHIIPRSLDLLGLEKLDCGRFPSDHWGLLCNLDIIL
#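 Test system: human TDP2 enzyme; Input: 120 nM TDP2 per well; Buffer or medium: Mg2+-containing Tris-HCl buffer, pH 7.5; Reagent: 5 mM T5PNP; Dosing: 12.8 µM single point, 1% DMSO; Incubation: reaction 2 h, 37 °C; Detection: p-Nitrophenol epi absorbance; Read-out: % inhibition relative to enzyme-containing and enzyme-free wells; Replicates: single well per compound.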
# MBD2 DNA inh – inhibitors of human MBD2 binding to methylated oligonucleotide; inhibition, % at 4.4 µM; actives 0.31% (n = 370,000); AID 686964; TR-FRET; Q9UBB5; in the data active means inhibition above about 13%
# UHRF1 MBD2 ctr – blocks human UHRF1 binding to methylated DNA. Q96T88. UHRF1 binding to methylated oligo, TR-FRET. inhibition, % at 4.4 µM. actives 0.75% (n = 370,000). AID 687016; in the data active means inhibition above about 21%;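 further: UHRF1 SRA domain binding a hemimethylated CpG hairpin DNA probe; 0% = median of test compound wells and 100% = reference inhibitor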
# IN multimer up – HIV-1 integrase multimerization activation, counter-screen; shares compounds with LEDGF integ inh; TR-FRET HIV-1 integrase multimerization, biochemical; activation, % at 7.7 µM; actives 17% (n = 2,000); AID 1053131; in the data active means activation above about 8.9%
# TR-FRET interf – optically interferes with TR-FRET readout in LEDGF counter-screen; shares compounds with LEDGF integ inh; TR-FRET optical interference counterscreen, HIV-1 IN multimerization; inhibition, % at 7.7 µM; 2,000 tested, under 10 active; AID 1053135;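 active means inhibition above the mean over all tested compounds plus 3 SD, which no compound reached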;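 further: 0% = integrase with antibodies and DMSO and 100% = antibodies without integrase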
# LEDGF integ conf – confirmation of HIV-1 LEDGF/p75-dependent integration inhibitors. shares compounds with LEDGF integ inh. TR-FRET LEDGF/p75-dependent HIV-1 integration, biochemical. inhibition, % at 3.7 µM. actives 36% (n = 2,000); in the data active means inhibition above about 14%
# The depositor's hits bear a star; x = no result shown. Hits are enriched below; roughly 1.6% of the tested compounds scored in any of these assays.
SMILES,LEDGF integ inh,TDP2 absorb,MBD2 DNA inh,UHRF1 MBD2 ctr,IN multimer up,TR-FRET interf,LEDGF integ conf
O=C(CCN1CCCCC1)NNC(=O)C12CC3CC(CC(C3)C1)C2,88.8*,3.7,-3.0,-2.1,0.5,-2.5,6.0
O=C1C=CC(=O)c2c(O)c(CO)c(CO)c(O)c21,76.9*,27.5*,57.3*,86.8*,32.2*,-162.2,79.8*
c1ccc(-c2noc(CN3CCN(C(c4ccccc4)c4ccccc4)CC3)n2)cc1,15.2*,11.7,-0.7,-0.3,0.3,-1.5,-1.0
COc1ccc(-c2nnc(SCC(=O)N/N=C(\C)c3ccc(-c4ccccc4)cc3)n2-c2ccc(C)cc2)cc1,4.3,-1.1,1.3,3.5,x,x,x
O=C(C1=C(O)C(=O)N(c2nc3ccc(Cl)cc3s2)C1c1ccco1)c1ccco1 (stereo not drawn),20.2*,2.2,9.6,24.4*,7.2,-36.1,21.1*
COC(=O)C1=C(C)N(C)C(=NCc2cc(OC)c(OC)c(OC)c2)NC1c1ccc(Cl)cc1 (stereo not drawn),2.9,-21.4,4.5,2.0,x,x,x
Cc1ccc(-n2c(SCC(=O)c3ccc(Br)cc3)nnc2-c2ccncc2)cc1,0.2,5.5,1.5,0.0,x,x,x
C(=C\c1ccccc1)/CN1CCN(C(c2cc3ccccc3o2)c2nnnn2-c2ccc3c(c2)OCCO3)CC1 (stereo not drawn),2.3,7.0,-6.0,15.0,x,x,x
NNC(=O)c1oc2nc(-c3ccco3)cc(-c3ccco3)c2c1N,63.5*,3.0,8.3,10.7,10.9*,-55.1,10.9
COC(=O)c1ccc(NC(=S)N2CCN(Cc3ccccc3Cl)CC2)cc1,75.6*,-9.7,0.2,1.1,0.3,-1.4,-10.2
COc1ccc(S[C@]2(C(=O)N(C)C)CC(=O)N(C(=O)CCc3ccccc3)[C@@H]2c2ccc(OC)cc2)cc1,-2.5,-9.5,-2.4,5.6,x,x,x
CCOC(=O)N1CCN(C(=O)C[C@@H]2C(=O)N(Cc3ccc(OC)cc3)/C3=C/CCCCC[C@@]32C(=O)OCC)CC1,-0.1,1.2,-2.6,-0.7,x,x,x
C[C@@H]1ON(C)[C@H]2C[C@H]3c4cc(N5CCCCC5)ccc4CCN3C[C@@H]12,0.6,3.1,-0.2,-1.8,x,x,x
O=C(CSc1nc2ccccc2nc1N1CCCCC1)N1CCN(C(c2ccccc2)c2ccc(Cl)cc2)CC1 (stereo not drawn),6.0,-1.6,-2.4,-2.4,x,x,x
COc1ccc(S[C@]2(C(=O)N3CCOCC3)CC(=O)N(C(=O)Nc3ccc(C)c(Cl)c3)[C@@H]2c2ccc(OC)cc2)cc1,-4.4,-0.2,0.5,2.7,x,x,x
Cc1ccc(NC(=O)C2CCCN2C(=O)NC2CCCCC2)cc1C (stereo not drawn),53.3*,-15.7,2.4,6.3,-3.5,17.9,5.1
O=C(c1ccc2c(c1)N(Cc1ccccc1F)C(=O)c1ccccc1S2)N1CCOCC1,30.0*,1.0,1.3,-1.3,0.5,-2.6,-7.4
Cc1ccc(S(=O)(=O)N2CCCc3nc(-c4ccc(Br)cc4)ccc32)cc1,-0.5,1.3,-2.8,4.0,x,x,x
Cc1[nH]c(=O)[nH]c1C(=O)CCCCC(=O)OCC(=O)Nc1ccccn1,82.0*,5.8,1.6,-2.6,0.4,-1.8,80.7*
O=c1c(OC2OC(CO)C(O)C(O)C2OC2OC(CO)C(O)C(O)C2O)c(-c2ccc(O)cc2)oc2cc(O)cc(O)c12 (stereo not drawn),19.2*,-7.9,1.0,0.6,47.9*,-170.0,48.3*
Cc1cc(=O)c2c(O)c(O)ccc2o1,13.8*,-8.1,-0.1,10.8,9.6*,-34.1,9.2
COc1ccccc1Nc1nnc(C)c(=O)[nH]1,0.9,-5.3,2.7,4.2,x,x,x
O=C(Nc1nc(-c2ccccc2)c(-c2ccccc2)o1)c1ccc(F)cc1,26.0*,-2.0,0.3,1.1,-0.1,0.4,18.4*
Cc1ccc(-c2cc(C(=O)NN=C/C=C/c3ccco3)[nH]n2)cc1C,12.7,-12.2,-3.2,0.3,x,x,x
COC(=O)[C@H](C(C)C)N1Cc2nnn(Cc3ccccc3)c2-c2ccccc2S1(=O)=O,3.4,-11.2,2.5,-1.3,x,x,x
O=C(CSc1ccccc1)NC1CCCCN(Cc2ccc(Cl)cc2)C1=O (stereo not drawn),-3.9,0.7,-1.3,-1.2,x,x,x
CC(=C/C(=O)O)/C=C/c1ccc(Cl)o1,13.4*,-3.4,7.9,32.4*,5.4,-27.3,54.2*

# Source: PubChem (The Scripps Research Institute Molecular Screening Center)
